Reference: ChEMBL document CHEMBL1146496, “Expanding the strategies in natural product studies of marine-derived fungi: a chemical investigation of penicillium obtained from deep water sediment” (J Nat Prod, 2004)
In brackets after ≈: the same amount, converted by molar mass.

Columns and labels:
[1] = tested on: MDA-MB-435; test: Cytotoxicity against human MDA-MB-435 after 48 hrs by SRB assay; type: functional, cell-based; conditions: MDA-MB-435, 48 h
In short: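 MDA-MB-435 cells plated and left to attach and grow 24 h, then exposed to compound or ethanol vehicle for 48 h. Cells fixed with 10% trichloroacetic acid, stained with 0.4% sulforhodamine B, absorbance read at 560 nm. Full dose–response in triplicate; IC50 (50% proliferation inhibition) taken from the linear portion of the log-dose–response curve.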

[2] = Cytotoxicity against human H125 cells assessed as zone units at 11.6 mg/mL by disk diffusion soft agar colony formation assay; type: functional
In short: (§1)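 Soft agar colony formation with disk diffusion. Sample dissolved in 250 µL DMSO; a 15 µL aliquot at the stated concentration is spotted on a cellulose disk laid on agar containing the cells. After incubation, the zone of colony inhibition is measured in zone units (200 zu = 6 mm). Activity is defined as ≥300 zu.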

[3] = Cytotoxicity against mouse CFU-GM cells assessed as zone units at 11.6 mg/mL by disk diffusion soft agar colony formation assay; type: cell-based; in short: as §1
[4] = tested on: L1210; test: Cytotoxicity against mouse L1210 cells assessed as zone units at 11.6 mg/mL by disk diffusion soft agar colony formation assay; type: functional; in short: as §1
[5] = Cytotoxicity against human H116 cells assessed as zone units at 11.6 mg/mL by disk diffusion soft agar colony formation assay; type: functional; in short: as §1
[6] = tested on: MC-38; test: Cytotoxicity against mouse C38 cells assessed as zone units at 11.6 mg/mL by disk diffusion soft agar colony formation assay; type: functional; in short: as §1
[7] = tested on: CCRF-CEM; test: Cytotoxicity against human CEM cells assessed as zone units at 11.6 mg/mL by disk diffusion soft agar colony formation assay; type: functional; in short: as §1
[8] = tested on: L1210; test: Cytotoxicity against mouse L1210 cells assessed as zone units at 8.0 mg/mL by disk diffusion soft agar colony formation assay; type: functional; in short: as §1
[9] = tested on: MC-38; test: Cytotoxicity against mouse C38 cells assessed as zone units at 8.0 mg/mL by disk diffusion soft agar colony formation assay; type: functional; in short: as §1
[10] = Cytotoxicity against human H125 cells assessed as zone units at 8.0 mg/mL by disk diffusion soft agar colony formation assay; type: functional; in short: as §1
[11] = Cytotoxicity against mouse CFU-GM cells assessed as zone units at 8.0 mg/mL by disk diffusion soft agar colony formation assay; type: cell-based; in short: as §1
[12] = Cytotoxicity against human H116 cells assessed as zone units at 8.0 mg/mL by disk diffusion soft agar colony formation assay; type: functional; in short: as §1
[13] = Cytotoxicity against human H116 cells assessed as zone units at 6.0 mg/mL by disk diffusion soft agar colony formation assay; type: functional; in short: as §1
[14] = Cytotoxicity against mouse CFU-GM cells assessed as zone units at 6.0 mg/mL by disk diffusion soft agar colony formation assay; type: cell-based; in short: as §1
[15] = tested on: L1210; test: Cytotoxicity against mouse L1210 cells assessed as zone units at 6.0 mg/mL by disk diffusion soft agar colony formation assay; type: functional; in short: as §1
[16] = Cytotoxicity against human H125 cells assessed as zone units at 6.0 mg/mL by disk diffusion soft agar colony formation assay; type: functional; in short: as §1
[17] = tested on: MC-38; test: Cytotoxicity against mouse C38 cells assessed as zone units at 6.0 mg/mL by disk diffusion soft agar colony formation assay; type: functional; in short: as §1
[18] = Cytotoxicity against human H125 cells assessed as zone units at 4.0 mg/mL by disk diffusion soft agar colony formation assay; type: functional; in short: as §1
[19] = tested on: CCRF-CEM; test: Cytotoxicity against human CEM cells assessed as zone units at 4.0 mg/mL by disk diffusion soft agar colony formation assay; type: functional; in short: as §1
[20] = tested on: MC-38; test: Cytotoxicity against mouse C38 cells assessed as zone units at 4.0 mg/mL by disk diffusion soft agar colony formation assay; type: functional; in short: as §1
[21] = Cytotoxicity against human H116 cells assessed as zone units at 4.0 mg/mL by disk diffusion soft agar colony formation assay; type: functional; in short: as §1
[22] = tested on: L1210; test: Cytotoxicity against mouse L1210 cells assessed as zone units at 4.0 mg/mL by disk diffusion soft agar colony formation assay; type: functional; in short: as §1
[23] = Cytotoxicity against mouse CFU-GM cells assessed as zone units at 4.0 mg/mL by disk diffusion soft agar colony formation assay; type: cell-based; in short: as §1
[24] = Cytotoxicity against human H125 cells assessed as zone units at 6.8 mg/mL by disk diffusion soft agar colony formation assay; type: functional; in short: as §1
[25] = tested on: MC-38; test: Cytotoxicity against mouse C38 cells assessed as zone units at 6.8 mg/mL by disk diffusion soft agar colony formation assay; type: functional; in short: as §1
[26] = tested on: L1210; test: Cytotoxicity against mouse L1210 cells assessed as zone units at 6.8 mg/mL by disk diffusion soft agar colony formation assay; type: functional; in short: as §1
[27] = Cytotoxicity against mouse CFU-GM cells assessed as zone units at 6.8 mg/mL by disk diffusion soft agar colony formation assay; type: cell-based; in short: as §1
[28] = Cytotoxicity against human H116 cells assessed as zone units at 6.8 mg/mL by disk diffusion soft agar colony formation assay; type: functional; in short: as §1

## COC1=CC(=O)C(C)=C(C[C@H](C)O)C1=O [ANSERINONE B]
[1]
  IC50: 3.6 µg/mL (≈ 17.1 µM)
[2]
  Activity: 400 Zone units
[3]
  Activity: 650 Zone units
[4]
  Activity: 700 Zone units
[5]
  Activity: 400 Zone units
[6]
  Activity: 400 Zone units
[7]
  Activity: 650 Zone units

## COC1=CC(=O)[C@]2(C)O[C@@]23CC(C)OC13O (stereo partly drawn) [(+)-EPOXYSERINONE B]
[1]
  IC50: > 10 µg/mL
[8]
  Activity: 250 Zone units
[9]
  Activity: 400 Zone units
[10]
  Activity: 50 Zone units
[11]
  Activity: 400 Zone units
[12]
  Activity: 200 Zone units

## COC1=CC(=O)C(C)=C(CC(C)=O)C1=O [ANSERINONE A]
[1]
  IC50: 2.22 µg/mL (≈ 10.7 µM)
[13]
  Activity: 50 Zone units
[14]
  Activity: 150 Zone units
[15]
  Activity: 300 Zone units
[16]
  Activity: 50 Zone units
[17]
  Activity: 300 Zone units

## COC1=CC(=O)C(C)=C(C[C@H](C)OC=O)C1=O [(+)-FORMYLANSERINONE B]
[1]
  IC50: 2.9 µg/mL (≈ 12.2 µM)
[18]
  Activity: 350 Zone units
[19]
  Activity: 550 Zone units
[20]
  Activity: 250 Zone units
[21]
  Activity: 400 Zone units
[22]
  Activity: 550 Zone units
[23]
  Activity: 600 Zone units

## COC1=CC(=O)[C@]2(C)O[C@@]23C[C@@H](C)O[C@@]13O
[24]
  Activity: 0 Zone units
[1]
  IC50: > 10 µg/mL
[25]
  Activity: 200 Zone units
[26]
  Activity: 50 Zone units
[27]
  Activity: 0 Zone units
[28]
  Activity: 0 Zone units
